Data from article PMC8873552 (Chemical Science, 2021).

Columns and labels:
[1] = Reaction kinetics of acrolein–azide 1,3-dipolar cycloaddition; type: physicochemical
[2] = tested on: A549 cell xenograft-bearing nude mice; experiment: Intravenous therapy of xenograft mice; type: in vivo, mouse; details: 240 nmol; for survival: every three days for ten days; for tumor growth: every three days for ten days (four injections)
Summary of the method: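 Nude mice bearing A549 xenografts were injected intravenously every three days over ten days, four injections in total, at twice the intratumoral concentration. Comparison groups matched the intratumoral study. Tumour growth and body weight were monitored.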

[3] = tested on: A549 cell xenograft-bearing nude mice; experiment: Intratumor therapy of xenograft mice; type: in vivo, mouse; details: intratumoral, 120 nmol
Summary of the method: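 Nude mice bearing A549 xenografts received intratumoral injections once daily for 12 days. Comparison groups were vehicle, the azide control, the phenyl-azide conjugate and free drug. Tumour growth, body weight and survival were monitored.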

[4] = In vivo drug release analysis; set-up: species or system mouse; details: two hours after intratumoral administration
Summary of the method: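 A549 xenograft-bearing nude mice were dosed intratumorally. Two hours later, tumour and urine extracts were analysed by RP-HPLC for intact prodrug and free drug.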

[N-]=[N+]=Nc1ccccc1 [Compound 1a, phenyl azide]
second-order rate constant (k), reaction with acrolein to give triazoline 3a ([1]; formation of triazoline 3a): 0.00065 M⁻¹ s⁻¹

CC(C)c1cccc(C(C)C)c1N=[N+]=[N-] [Compound 1d, 2,6-diisopropylphenyl azide]
second-order rate constant (k), formation of 4-formyl-1,2,3-triazole 4d ([1]; formation of 4d): 0.00095 M⁻¹ s⁻¹ | second-order rate constant (k), reaction with acrolein to give heterocycle 6 ([1]; formation of heterocycle 6): 0.00633 M⁻¹ s⁻¹ | rate ratio, formation of heterocycle 6 versus 4-formyl-1,2,3-triazole 4d ([1]; times faster): 6.6 times | rate constant ratio, 1d to heterocycle 6 versus 1a to triazoline 3a ([1]; times higher): 9.7 times

Cc1cc(C(C)C)c(N=[N+]=[N-])c(C(C)C)c1 [Compound 9, 4-methyl-2,6-diisopropyl-phenyl azide]
tumor size ([2]; by two weeks): 800 mm^3 | survival [2]: survived less than three weeks after treatment | tumor growth [2]: does not have any effect | survival ([3]; every day for 12 days): survived less than twelve days after treatment | tumor growth ([3]; every day for 12 days): does not retard the tumor growth | tumor size ([3]; in two weeks): 900 mm^3

CO[C@@]12[C@H](COC(N)=O)C3=C(C(=O)C(C)=C(N)C3=O)N1C[C@@H]1N[C@@H]12 [MMC, mitomycin C]
body weight ([2]; every three days): the body weight loss was very drastic | survival [2]: could not survive before the fourth injection | tumor growth [2]: significantly inhibited tumor growth | inflammation ([2]; tenth day of treatment): inflammation in the tail area | body weight ([3]; every day for 12 days): more body weight loss | survival ([3]; every day for 12 days): survived less than five days after treatment | tumor growth ([3]; every day for 12 days): significantly inhibits tumor growth | inflammation and ADRs ([3]; post-treatment day 4): inflammation on the whole body | compound detected in tumor extract [4]: the free drug could not be detected from the tumor | compound detected in urine extract [4]: the secreted MMC drug was present in the urine
